{
  "source": "ChEMBL document CHEMBL3244330",
  "about": "“Structure--activity relationships of n-substituted dopamine and 2-amino-6,7-dihydroxy-1,2,3,4-tetrahydronaphthalene analogues: behavioral effects in lesioned and reserpinized mice” (J Med Chem, 1979)",
  "key": {"[1]": {"tested_on": "Mus musculus", "assay": "Postural effect on caudectomized Swiss albino mouse assessed as latency to onset time of asymmetric postural effect at 27.3 mg/kg, ip", "type": "functional", "conditions": "route intraperitoneal", "procedure,_shortened": "(§1)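 Male Swiss albino Hale-Stoner mice with a right caudectomy made by suction. A lesion was accepted if the mouse responded to apomorphine 4 weeks after surgery. Compounds were dissolved in 0.9% saline and injected ip at random into groups of six, with a maximum dose of 0.348 mmol/kg. 18 mice were used per compound, and mice were retested after 5–6 day intervals. Onset and duration of the asymmetric posture are reported as mean ± SE from six animals.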"}, "[2]": {"tested_on": "Mus musculus", "assay": "Postural effect on caudectomized Swiss albino mouse assessed as latency to onset time of asymmetric postural effect at 41 mg/kg, ip", "type": "functional", "conditions": "route intraperitoneal", "procedure,_shortened": "as §1"}, "[3]": {"tested_on": "Mus musculus", "assay": "Toxicity in caudectomized Swiss albino mouse at 54.6 mg/kg, ip", "type": "organism-based", "design": "dose 54.6 mg/kg, route intraperitoneal", "conditions": "in vivo"}, "[4]": {"tested_on": "Mus musculus", "assay": "Postural effect on caudectomized Swiss albino mouse assessed as time duration of asymmetric posture at 27.3 mg/kg, ip", "type": "functional", "conditions": "route intraperitoneal", "procedure,_shortened": "as §1"}, "[5]": {"tested_on": "Mus musculus", "assay": "Postural effect on caudectomized Swiss albino mouse assessed as time duration of asymmetric posture at 41 mg/kg, ip", "type": "functional", "conditions": "route intraperitoneal", "procedure,_shortened": "as §1"}, "[6]": {"tested_on": "Mus musculus", "assay": "Reversal of reserpine-induced catalepsy in ip dosed Swiss albino (CD1) mouse", "type": "functional", "procedure,_shortened": "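Male Swiss albino CD1 mice, 5 weeks old, got reserpine 5 mg/kg ip, then α-MTM 250 mg/kg ip 17 h later, then the test drug ip 4 h after that. Catalepsy was scored by the rubber-stopper test (time to step off the stopper). At least four doses were used, with ≥8 mice per dose. ED50 was taken from a log-probit plot of percent responders against dose.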"}, "[7]": {"tested_on": "Mus musculus", "assay": "Ratio of apomorphine ED50 to compound ED50 for reversal of reserpine-induced catalepsy in ip dosed Swiss albino (CD1) mouse", "type": "functional"}, "[8]": {"tested_on": "Mus musculus", "assay": "Postural effect on caudectomized Swiss albino mouse assessed as latency to onset time of asymmetric postural effect at 29.2 mg/kg, ip", "type": "functional", "conditions": "route intraperitoneal", "procedure,_shortened": "(§2)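 Male Swiss albino Hale-Stoner mice with right caudectomy by suction, used if responsive to apomorphine 4 weeks post-lesion. Compound in 0.9% saline given ip, maximum 0.348 mmol/kg. 18 mice per compound in random groups of six, retested after 5–6 day intervals. Onset latency and duration of asymmetric posture recorded; mean ± SE from six animals.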"}, "[9]": {"tested_on": "Mus musculus", "assay": "Postural effect on caudectomized Swiss albino mouse assessed as latency to onset time of asymmetric postural effect at 58.4 mg/kg, ip", "type": "functional", "conditions": "route intraperitoneal", "procedure,_shortened": "as §2"}, "[10]": {"tested_on": "Mus musculus", "assay": "Postural effect on caudectomized Swiss albino mouse assessed as time duration of asymmetric posture at 29.2 mg/kg, ip", "type": "functional", "conditions": "route intraperitoneal", "procedure,_shortened": "as §2"}, "[11]": {"tested_on": "Mus musculus", "assay": "Postural effect on caudectomized Swiss albino mouse assessed as time duration of asymmetric posture at 58.4 mg/kg, ip", "type": "functional", "conditions": "route intraperitoneal", "procedure,_shortened": "as §2"}, "[12]": {"tested_on": "Mus musculus", "assay": "Postural effect on caudectomized Swiss albino mouse assessed as time duration of asymmetric posture at 23.8 mg/kg, ip", "type": "functional", "conditions": "route intraperitoneal", "procedure,_shortened": "as §1"}, "[13]": {"tested_on": "Mus musculus", "assay": "Postural effect on caudectomized Swiss albino mouse assessed as time duration of asymmetric posture at 47.6 mg/kg, ip", "type": "functional", "conditions": "route intraperitoneal", "procedure,_shortened": "as §1"}, "[14]": {"tested_on": "Mus musculus", "assay": "Postural effect on caudectomized Swiss albino mouse assessed as time duration of asymmetric posture at 71.5 mg/kg, ip", "type": "functional", "conditions": "route intraperitoneal", "procedure,_shortened": "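Male Swiss albino Hale-Stoner mice given a right caudectomy by suction. The lesion counted as successful if the mice reacted to apomorphine 4 weeks later. Drug was given ip in 0.9% saline, up to 0.348 mmol/kg, to randomised groups of six, with 5-6 days before reuse. Onset and duration of asymmetric posture are reported as mean ± SE from six animals.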"}, "[15]": {"tested_on": "Mus musculus", "assay": "Postural effect on caudectomized Swiss albino mouse assessed as latency to onset time of asymmetric postural effect at 23.8 mg/kg, ip", "type": "functional", "conditions": "route intraperitoneal", "procedure,_shortened": "as §1"}, "[16]": {"tested_on": "Mus musculus", "assay": "Postural effect on caudectomized Swiss albino mouse assessed as latency to onset time of asymmetric postural effect at 47.6 mg/kg, ip", "type": "functional", "conditions": "route intraperitoneal", "procedure,_shortened": "as §1"}, "[17]": {"tested_on": "Mus musculus", "assay": "Postural effect on caudectomized Swiss albino mouse assessed as latency to onset time of asymmetric postural effect at 71.5 mg/kg, ip", "type": "functional", "conditions": "route intraperitoneal", "procedure,_shortened": "as §1"}, "[18]": {"tested_on": "Mus musculus", "assay": "Postural effect on caudectomized Swiss albino mouse assessed as latency to onset time of asymmetric postural effect at 29.8 mg/kg, ip", "type": "functional", "conditions": "route intraperitoneal", "procedure,_shortened": "as §1"}, "[19]": {"tested_on": "Mus musculus", "assay": "Toxicity in caudectomized Swiss albino mouse at 44.6 mg/kg, ip", "type": "organism-based", "design": "dose 44.6 mg/kg, route intraperitoneal", "conditions": "in vivo"}, "[20]": {"tested_on": "Mus musculus", "assay": "Postural effect on caudectomized Swiss albino mouse assessed as time duration of asymmetric posture at 29.8 mg/kg, ip", "type": "functional", "conditions": "route intraperitoneal", "procedure,_shortened": "as §1"}},
  "data": [
    {"smiles": "Br.CCCCN(CCC)C1CCc2cc(O)c(O)cc2C1", "note": "(stereo not drawn)", "values": [
      {"measurement": "Time", "setting": "[1]", "value": 2.8, "unit": "min"},
      {"measurement": "Time", "setting": "[2]", "value": 2, "unit": "min"},
      {"measurement": "Activity", "setting": "[3]", "value": "Toxic"},
      {"measurement": "Time", "setting": "[4]", "value": 17, "unit": "min"},
      {"measurement": "Time", "setting": "[5]", "value": 31.5, "unit": "min"},
      {"measurement": "ED50", "setting": "[6]", "value": 1.3, "unit": "mg/kg"},
      {"measurement": "Ratio ED50", "setting": "[7]", "value": 10}
    ]},
    {"smiles": "CCCN(CCc1ccccc1)CCc1ccc(O)c(O)c1.Cl", "values": [
      {"measurement": "Time", "setting": "[8]", "value": 4.4, "unit": "min"},
      {"measurement": "Time", "setting": "[9]", "value": 3.2, "unit": "min"},
      {"measurement": "Time", "setting": "[10]", "value": 19.8, "unit": "min"},
      {"measurement": "Time", "setting": "[11]", "value": 47.4, "unit": "min"},
      {"measurement": "ED50", "setting": "[6]", "value": 7.4, "unit": "mg/kg"}
    ]},
    {"smiles": "CCCCN(CC)CCc1ccc(O)c(O)c1.Cl", "values": [
      {"measurement": "Time", "setting": "[12]", "value": 4.2, "unit": "min"},
      {"measurement": "Time", "setting": "[13]", "value": 2.5, "unit": "min"},
      {"measurement": "Time", "setting": "[14]", "value": 19.4, "unit": "min"},
      {"measurement": "Time", "setting": "[15]", "value": 2.1, "unit": "min"},
      {"measurement": "Time", "setting": "[16]", "value": 2.3, "unit": "min"},
      {"measurement": "Time", "setting": "[17]", "value": 5, "unit": "min"},
      {"measurement": "ED50", "setting": "[6]", "value": 34, "unit": "mg/kg"}
    ]},
    {"smiles": "CCCN(CCc1ccc(O)c(O)c1)CCC1CCCCC1.Cl", "values": [
      {"measurement": "Time", "setting": "[18]", "value": 4.2, "unit": "min"},
      {"measurement": "Activity", "setting": "[19]", "value": "Toxic"},
      {"measurement": "Time", "setting": "[20]", "value": 14.1, "unit": "min"},
      {"measurement": "ED50", "setting": "[6]", "value": 18, "unit": "mg/kg"}
    ]}
  ]
}
